Compound activity: PubChem, Sanford-Burnham Center for Chemical Genomics
This is a sample that favours compounds with a hit; in the whole collection about 0.79% have one here.
hIAP inh = blocks human intestinal alkaline phosphatase. P09923. purified IAP, CDP-Star luminescence, 30 min. inhibition, % at 10 µM. 330,000 compounds, 0.12% hits. AID 2544;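 active = inhibition reaching a set limit with compound at 10 µM in the primary screen, cut at about 35% in these data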;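 note: plate controls were DMSO wells with enzyme for no effect and no-enzyme buffer wells for full effect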
Target sequence (P09923 whole entry, looked up): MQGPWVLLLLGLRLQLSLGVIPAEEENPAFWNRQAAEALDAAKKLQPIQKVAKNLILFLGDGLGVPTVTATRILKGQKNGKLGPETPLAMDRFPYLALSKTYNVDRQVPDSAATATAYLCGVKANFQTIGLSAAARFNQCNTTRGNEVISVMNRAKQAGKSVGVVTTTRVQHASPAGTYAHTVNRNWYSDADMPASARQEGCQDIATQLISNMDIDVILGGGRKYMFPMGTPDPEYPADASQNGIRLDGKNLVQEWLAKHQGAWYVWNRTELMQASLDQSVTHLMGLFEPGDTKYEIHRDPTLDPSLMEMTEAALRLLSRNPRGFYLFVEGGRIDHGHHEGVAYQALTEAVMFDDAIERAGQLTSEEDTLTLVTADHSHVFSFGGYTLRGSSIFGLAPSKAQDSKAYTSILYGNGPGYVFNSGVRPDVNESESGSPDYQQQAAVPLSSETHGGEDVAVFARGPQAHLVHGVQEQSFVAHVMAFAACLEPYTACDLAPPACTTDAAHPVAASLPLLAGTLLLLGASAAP
hIAP activ = increases human intestinal alkaline phosphatase activity; AID 2524; 330,000 compounds, 0.16% hits; P09923; purified human IAP, CDP-Star luminescence, 30 min; stronger effect = higher value; 1 = vehicle-only enzyme, 0 = enzyme-free background; activation factor at 10 µM;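 active = activation factor of the enzyme at least 2-fold when tested at 20 µM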
bIAP act = intestinal alkaline phosphatase (bovine) activation; purified bovine IAP, CDP-star luminescence, 30 min; stronger effect = higher value; fold of DMSO-control signal, blank-subtracted; activation factor at 20 µM; 200,000 compounds, 0.17% hits;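 active = activation factor of 2 or more at 20 µM, a signal rise over negative controls twice the positive control's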
bIAP inhibitor = blocks bovine intestinal alkaline phosphatase activity | purified bovine IAP, CDP-star luminescence, 30 min | inhibition, % at 20 µM | 190,000 tested, under 10 active;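 active = over 50% inhibition of intestinal alkaline phosphatase at 20 µM in the single-dose screen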
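test system = bovine IAP enzyme | medium = DEA buffer 100 mM, pH 9.8, with MgCl2 1.0 mM, ZnCl2 0.02 mM | detection = luminescence | dosing = single compound dose of 20 µM, 2% DMSO final | incubation = 30 min reaction at room temperature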
mIAP inh = blocks mouse intestinal alkaline phosphatase | AID 2806 | 330,000 compounds, 0.2% hits | inhibition, % at 10 µM | purified mouse IAP, CDP-Star luminescence, 30 min;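 active = inhibition of at least 40% at 10 µM in the primary screen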;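 note: plate controls were DMSO with enzyme for no effect and no enzyme wells for full effect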
mIAP activ = increases mouse intestinal alkaline phosphatase activity; muIAP, CDP-Star luminescence, 30 min; stronger effect = higher value; 1 = vehicle-only enzyme signal, 0 = enzyme-free wells; activation factor at 10 µM; 330,000 compounds, 0.24% hits;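 active = activation factor of at least 2 at 20 µM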
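System: Mouse IAP enzyme | Also added: CDP-Star substrate | Dosing: Compounds dispensed in DMSO | Schedule: 30 min enzyme-substrate-compound incubation at room temperature | Technique: Chemiluminescence readout | Control set: DMSO-only wells and no-enzyme negative control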
mIAP inh conf = mouse IAP inhibition confirmation; shares compounds with mIAP inh; purified mouse IAP, CDP-Star luminescence, 30 min; inhibition, % at 10 µM; 11,000 compounds, 4.7% hits; AID 434971;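 active = inhibition of at least 40% at 10 µM in either of the two replicates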;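 note: plate controls were DMSO wells with enzyme for no effect and buffer wells lacking enzyme for full effect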
* marks the source's active call; other numbers are inactive results; i = inactive; . = no result shown.

SMILES	hIAP inh	hIAP activ	bIAP act	bIAP inhibitor	mIAP inh	mIAP activ	mIAP inh conf
Cc1ccc(N2CSC3=C(C#N)C(c4cccs4)CC(=O)N3C2)cc1 (configuration not stated)	-13.7	1.14	0.8	16.7	46.4*	0.536	46.1*
CC1CCCCN1CCNC(=O)c1ccc2c(c1)N(Cc1ccccc1F)C(=O)c1ccccc1S2=O (configuration not stated)	-3.5	1.03	.	.	9.2	0.908	.
CN1CCN(NC(=O)Nc2cc(Cl)cc(Cl)c2)CC1	-21.0	1.21	.	.	-142.7	2.43*	-119.7
CC(=O)c1ccc(N(C(=O)c2ccco2)C(C(=O)NC2CCCC2)c2cccs2)cc1 (configuration not stated)	3.2	0.968	.	.	6.1	0.939	.
CC(O)c1cccc(NC(=O)Nc2cccc(NC(=O)Nc3cccc(C(C)O)c3)c2)c1 (configuration not stated)	-19.1	1.19	.	.	-152.1	2.52*	-88.9
C#CCOCCOCCOCCNc1nc(N2CCN(C(=O)CCCCCCCCCCNC(=O)[C@H](CO)n3cc(CCCCCN)nn3)CC2)nc(N2CCN(C(=O)CCCCCCCCCCNC(=O)[C@H](CCCN=C(N)N)n3cc(C[C@@H](C)CC)nn3)CC2)n1	1.5	0.985	.	.	-51.7	1.52	.
CC(C)COc1ccc(C(=O)Nc2ncn[nH]2)cc1	-9.9	1.1	.	.	-12.5	1.12	.
C#CCOCCOCCOCCNc1nc(N2CCN(C(=O)CCCCCCCCCCNC(=O)[C@H](CCCCN)n3cc(CCO)nn3)CC2)nc(N2CCN(C(=O)CCCCCCCCCCNC(=O)[C@H](CCCN=C(N)N)n3cc(C[C@@H](C)CC)nn3)CC2)n1	11.7	0.883	.	.	-161.9	2.62*	-204.0
FC(F)Sc1ccc(NC(=S)NC(c2ccccc2)c2ccccc2)cc1	-71.8	1.72	0.9	13.1	i	12*	-276.7
CN1CCN(CCCC(=O)c2ccc(C3CCCC3)cc2)CC1	-46.9	1.47	1	-0.4	3.4	0.966	.
O=C(Nc1cnn(Cc2ccccc2)c1)NC12CC3CC(CC(C3)C1)C2	16.4	0.837	1	4.0	-112.2	2.12*	-104.8
COc1ccc(CNC(=O)C(c2ccccc2F)N(C(=O)c2csnn2)C2CC2)cc1 (configuration not stated)	-11.0	1.11	.	.	-3.4	1.03	.
Fc1ccc(CNC(=S)NCc2ccccc2)cc1	-10.6	1.11	.	.	-25.9	1.26	.
O=C(CSc1nc2ccccc2c(=O)n1Cc1ccco1)NCc1ccco1	16.4	0.836	1.2	-20.7	16.7	0.833	.
O=C1CSC(=S)N1N1C(=O)c2cccc([N+](=O)[O-])c2C1=O	-9.7	1.1	0.5	49.1	57.0*	0.43	67.7*
CC(C)=CCC/C(C)=C/CNC(=O)C[C@H]1C[C@H](C(=O)N2CCCCC2)[C@@]2(C)c3[nH]c4ccc(Cl)cc4c3CCN2C1=O	.	.	.	.	-10.7	1.11	.
O=C(Nc1cccc(S(=O)(=O)N2CCCCC2)c1)Nc1ccc(Cl)cc1Cl	12.9	0.871	1.1	-5.5	-441.4	5.41*	-340.6
O=C(/C=C/c1ccco1)NC(=S)Nc1ccc(C(=O)O)cc1	-16.8	1.17	.	.	43.4*	0.566	66.7*
COc1ccc(NC(=O)CC(NCCc2ccccc2)C(=O)O)c(OC)c1 (configuration not stated)	2.5	0.975	1	4.6	1.5	0.985	.
CC(=O)c1ccc(NC(=O)CN2CCCC2)cc1	-5.9	1.06	.	.	1.5	0.985	.
COc1ccc(C2CC(c3ccccc3Cl)=NN2c2ccc(S(N)(=O)=O)cc2)cc1 (configuration not stated)	.	.	.	.	-121.5	2.21*	-117.8
COc1cc(/C=C/C(=O)O)ccc1O	3.0	0.97	.	.	1.7	0.983	.
Cc1ccc(NC(=O)CCNS(=O)(=O)c2ccc3[nH]c(=O)oc3c2)c(C)c1	-5.1	1.05	.	.	30.2	0.698	.
COCc1ccc(CN2CCC(n3nccc3NC(=O)CCCc3ccccc3)CC2)o1	-32.8	1.33	.	.	-3.7	1.04	.
Cn1cccc1C(=O)OCc1cc(Cl)cc2c1OCOC2	-6.9	1.07	1	-1.3	6.2	0.938	24.1*
COc1ccc(CN2C3CCCC2CC(NC(=O)Nc2ccccc2)C3)cc1 (configuration not stated)	17.5	0.825	0.9	9.3	-426.4	5.26*	-365.3
CCOC(=O)C1=CN(Cc2cccc(-c3ccc4c(c3)OCO4)c2)S(=O)(=O)N(C)C1C (configuration not stated)	.	.	.	.	6.9	0.931	.
O=C(CCn1c(=S)oc2ccccc21)NC1CCCCCCC1	-24.4	1.24	.	.	-10.4	1.1	.
